Data: ChEMBL document CHEMBL1250470, “Synthesis and CYP24A1 inhibitory activity of (E)-2-(2-substituted benzylidene)- and 2-(2-substituted benzyl)-6-methoxy-tetralones” (Eur J Med Chem, 2010)

How the values were obtained:
Assay type in all cases: cell-based, CHO; call rule not given here
[1] = target: T1, Sterol 26-hydroxylase, mitochondrial (Homo sapiens, UniProt Q02318); assay: Inhibition of CYP27A1 expressed in […]
T1 sequence (Q02318 whole entry): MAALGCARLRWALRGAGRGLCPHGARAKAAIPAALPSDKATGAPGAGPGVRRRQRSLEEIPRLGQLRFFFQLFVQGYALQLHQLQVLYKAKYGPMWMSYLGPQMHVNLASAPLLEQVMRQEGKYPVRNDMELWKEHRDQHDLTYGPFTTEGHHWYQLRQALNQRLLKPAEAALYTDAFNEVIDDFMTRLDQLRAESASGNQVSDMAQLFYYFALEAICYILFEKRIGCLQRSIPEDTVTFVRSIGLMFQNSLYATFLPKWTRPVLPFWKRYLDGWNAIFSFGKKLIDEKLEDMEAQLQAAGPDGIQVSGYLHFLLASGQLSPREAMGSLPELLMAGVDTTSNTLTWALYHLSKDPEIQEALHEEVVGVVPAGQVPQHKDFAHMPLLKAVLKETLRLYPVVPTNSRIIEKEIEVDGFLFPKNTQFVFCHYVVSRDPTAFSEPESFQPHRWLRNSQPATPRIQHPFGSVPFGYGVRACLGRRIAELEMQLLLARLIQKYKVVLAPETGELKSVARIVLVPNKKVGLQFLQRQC
In short: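 V79-4 fibroblasts stably expressing wild-type CYP27A1 were cultured in supplemented DMEM and plated in 6-well plates 24 h before use. They were incubated for 24 h in 1% BSA DMEM with 1α-OH-D₃ substrate plus DPPD, with inhibitors at four concentrations (10⁻⁴–10⁻⁷ M). No-inhibitor, dead-cell and no-cell controls were included. Methanol stopped the reaction, then Bligh-Dyer extraction and silica HPLC with photodiode-array detection quantified the metabolite.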

[2] = target: T2, 1,25-dihydroxyvitamin D(3) 24-hydroxylase, mitochondrial (Homo sapiens, UniProt Q07973); assay: Inhibition of CYP24A1 expressed in […]
T2 sequence (Q07973 whole entry): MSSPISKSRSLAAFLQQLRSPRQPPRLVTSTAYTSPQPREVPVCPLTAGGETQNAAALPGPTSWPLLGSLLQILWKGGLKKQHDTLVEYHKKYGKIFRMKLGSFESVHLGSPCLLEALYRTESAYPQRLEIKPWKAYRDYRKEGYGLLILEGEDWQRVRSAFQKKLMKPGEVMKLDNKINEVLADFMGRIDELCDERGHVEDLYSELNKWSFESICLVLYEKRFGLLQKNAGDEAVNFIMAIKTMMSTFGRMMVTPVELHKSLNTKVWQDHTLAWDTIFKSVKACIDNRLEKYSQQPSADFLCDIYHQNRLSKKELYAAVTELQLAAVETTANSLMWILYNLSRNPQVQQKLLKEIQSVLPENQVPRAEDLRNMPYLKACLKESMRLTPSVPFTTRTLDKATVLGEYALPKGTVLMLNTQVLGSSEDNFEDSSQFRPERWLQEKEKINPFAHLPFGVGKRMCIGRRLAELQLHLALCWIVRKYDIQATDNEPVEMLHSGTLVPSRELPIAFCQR

[3] = target: 1,25-dihydroxyvitamin D(3) 24-hydroxylase, mitochondrial (Homo sapiens, UniProt Q07973, M416T); assay: Inhibition of CYP24A1 M416T mutant expressed in […]
Chain of 1,25-dihydroxyvitamin D(3) 24-hydroxylase, mitochondrial (Homo sapiens, UniProt Q07973, M416T) (Q07973 36-514 M416T limits assumed): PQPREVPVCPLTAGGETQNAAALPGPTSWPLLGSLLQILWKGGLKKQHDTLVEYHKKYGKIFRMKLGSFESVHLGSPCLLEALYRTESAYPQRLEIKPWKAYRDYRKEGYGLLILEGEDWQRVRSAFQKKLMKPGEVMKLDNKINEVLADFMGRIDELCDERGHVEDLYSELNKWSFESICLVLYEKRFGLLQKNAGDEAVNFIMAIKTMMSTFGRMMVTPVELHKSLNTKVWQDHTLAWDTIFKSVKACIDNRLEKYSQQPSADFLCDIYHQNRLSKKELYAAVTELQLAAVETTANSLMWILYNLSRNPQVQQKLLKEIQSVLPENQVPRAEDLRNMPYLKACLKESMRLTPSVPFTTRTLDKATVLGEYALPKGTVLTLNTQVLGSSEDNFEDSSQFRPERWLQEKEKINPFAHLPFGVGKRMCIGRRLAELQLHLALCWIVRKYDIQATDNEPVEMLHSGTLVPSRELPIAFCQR
In short: (§1)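 V79-4 Chinese hamster lung fibroblasts stably expressing wild-type or mutant (L148F, M416T) CYP24A1 were grown in DMEM with FCS, antibiotics and hygromycin at 5% CO₂, then subcultured into 6-well plates for 24 h. Incubation was for 6 h in 1% BSA DMEM with 100,000 CPM/well [1β-³H]1α,25-(OH)₂D₃ and DPPD antioxidant. Inhibitors, from ethanol stocks, were tested at 10⁻⁴–10⁻⁷ M. Methanol stopped the reaction, followed by scintillation counting.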

[4] = target: 1,25-dihydroxyvitamin D(3) 24-hydroxylase, mitochondrial (Homo sapiens, UniProt Q07973, L148F); assay: Inhibition of CYP24A1 L148F mutant expressed in […]; in short: as §1
Chain of 1,25-dihydroxyvitamin D(3) 24-hydroxylase, mitochondrial (Homo sapiens, UniProt Q07973, L148F) (Q07973 36-514 L148F limits assumed): as the sequence (Q07973 36-514 M416T limits assumed) above, with L113F, T381M counted along it

IC50 [1] [µM] | IC50 [2] [µM] | inhibition (INH) [3] | inhibition (INH) [4] | Structure (SMILES)
5.69 | 5.08 |  |  | COc1ccc2c(c1)CC/C(=C\c1ccccc1/C=C/c1ccccc1)C2=O
 | 128 |  |  | COc1ccc2c(c1)CCC(Cc1ccccc1-c1ccccc1)C2=O (stereo not given)
 | 11.2 |  |  | COc1ccc2c(c1)CC/C(=C\c1ccccc1C(F)(F)F)C2=O
 | 480 |  |  | COc1ccc2c(c1)CC/C(=C\c1ccccc1C)C2=O
0.059 | 16.3 |  |  | COc1ccc2c(c1)CCC(Cc1ccccc1Br)C2=O (stereo not given)
 | 127 |  |  | COc1ccc2c(c1)CCC(Cc1ccccc1C)C2=O (stereo not given)
 | 25.6 | Active | Active | COc1ccc2c(c1)CCC(Cc1ccccc1CCc1ccccc1)C2=O (stereo not given)
 | 10.8 |  |  | CCc1ccccc1/C=C1\CCc2cc(OC)ccc2C1=O
 | 111 |  |  | COc1ccc2c(c1)CC/C(=C\c1ccccc1-c1ccccc1)C2=O
8.23 | 1.92 |  |  | CCc1ccccc1CC1CCc2cc(OC)ccc2C1=O (stereo not given)
 | 343 |  |  | COc1ccc2c(c1)CCC(Cc1ccccc1/C=C/c1ccccc1)C2=O (stereo not given)
5.34 | 2.08 |  |  | COc1ccc2c(c1)CCC(Cc1ccccc1C(F)(F)F)C2=O (stereo not given)
4.33 | 122 |  |  | COc1ccc2c(c1)CC/C(=C\c1ccccc1Br)C2=O
